Assay results published in ChEMBL document CHEMBL1157043, “An eco-friendly synthesis and antimicrobial activities of dihydro-2H-benzo- and naphtho-1,3-oxazine derivatives” (Eur J Med Chem, 2010).
Values after ≈ are worked out from the molar mass of the structure shown.

What was measured:
[1] = system: Aspergillus fumigatus; assay: Antimicrobial activity against Aspergillus fumigatus after 24 hrs; assay type: functional
[2] = system: Sporothrix schenckii; assay: Antimicrobial activity against Sporothrix schenckii after 24 hrs; assay type: functional
Method in brief: (§1)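 Broth microdilution per NCCLS guidelines in MOPS-buffered RPMI 1640. Starting inoculum was 1-5 × 10^3 cfu/mL, and plates were incubated at 35 °C. MIC was read spectrophotometrically at 492 nm after 24–48 h for yeasts and 72–96 h for mycelial fungi.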

[3] = system: Trichophyton mentagrophytes; assay: Antimicrobial activity against Trichophyton mentagrophytes after 24 hrs; assay type: functional
[4] = system: Klebsiella pneumoniae; assay: Antimicrobial activity against Klebsiella pneumoniae after 24 hrs; assay type: functional
Method in brief: (§2)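 NCCLS microdilution in Mueller Hinton broth. Strains were grown 24 h on nutrient agar at 37 °C, suspended at about 1.0–2.0 × 10^7 cells/mL (McFarland-matched) in saline with 0.05% Tween 20, then diluted 100 µL into 10 mL medium. Compounds were taken from a 1 mg/mL DMSO stock as twofold dilutions, top final 50 µg/mL. Incubation was 35 °C in a moist, dark chamber, and MIC was read spectrophotometrically at 24 h.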

[5] = system: Pseudomonas aeruginosa; assay: Antimicrobial activity against Pseudomonas aeruginosa after 24 hrs; assay type: functional; method in brief: as §2
[6] = system: Cryptococcus neoformans; assay: Antimicrobial activity against Cryptococcus neoformans after 24 hrs; assay type: functional; method in brief: as §1
[7] = system: Escherichia coli; assay: Antimicrobial activity against Escherichia coli after 24 hrs; assay type: functional; method in brief: as §2
[8] = system: Candida albicans; assay: Antimicrobial activity against Candida albicans after 24 hrs; assay type: functional; method in brief: as §1
[9] = system: Staphylococcus aureus; assay: Antimicrobial activity against Staphylococcus aureus after 24 hrs; assay type: functional; method in brief: as §2
[10] = system: Candida parapsilosis; assay: Antimicrobial activity against Candida parapsilosis ATCC 22019 after 24 hrs; assay type: functional; settings: Lodderomyces parapsilosis, ATCC 22019, 24 h; method in brief: as §1
[11] = system: L929; assay: Cytotoxicity against mouse L929 cells at 6.25 ug/ml after 24 hrs by MTT assay; assay type: cell-based; settings: l929, 24 h
Method in brief: (§3)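 L929 mouse fibroblasts were grown in RPMI 1640 with 10% FBS at 37 °C under 5% CO2 and seeded at 1.0 × 10^5 cells/mL. At 80% confluence the medium was switched to serum-free RPMI, and cells were exposed 24 h to 0.09–25 µg/mL in twofold steps. After PBS washes, cells got 0.5 mg/mL MTT for 4 h at 37 °C, then DMSO for 30 min at room temperature. Viability was calculated as (A570−A630) relative to untreated cells.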

[12] = system: Aspergillus fumigatus; assay: Antimicrobial activity against Aspergillus fumigatus after 72 to 96 hrs
[13] = Cytotoxicity against mouse L929 cells assessed as viability at 12.5 to 25 ug/ml after 24 hrs by MTT assay; assay type: cell-based; settings: read-out: Activity; method in brief: as §3
[14] = system: L929; assay: Cytotoxicity against mouse L929 cells assessed as change in morphology at 6.25 ug/ml after 24 hrs […]; assay type: cell-based; settings: l929, 24 h
Method in brief: (§4)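 L929 fibroblasts (serum-free RPMI, 37 °C, 5% CO2) were exposed to compound for 24 h, then fixed and stained with Giemsa for 30 min at 37 °C. Excess stain was washed off with PBS, plates were air-dried, and cell morphology was examined under a phase contrast microscope against untreated controls.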

[15] = system: Trichophyton mentagrophytes; assay: Antimicrobial activity against Trichophyton mentagrophytes after 72 to 96 hrs
[16] = system: L929; assay: Cytotoxicity against mouse L929 cells assessed as change in cellular morphology at 12.5 to 25 ug/ml after 24 hrs […]; assay type: cell-based; settings: l929, 24 h; method in brief: as §4

MIC [1] [µg/mL] | MIC [2] [µg/mL] | MIC [3] [µg/mL] | MIC [4] [µg/mL] | MIC [5] [µg/mL] | MIC [6] [µg/mL] | MIC [7] [µg/mL] | MIC [8] [µg/mL] | MIC [9] [µg/mL] | MIC [10] [µg/mL] | MIC [12] [µg/mL] | MIC [15] [µg/mL] | Compound | Activity [11] | viability at 24 h [13] [%] | Activity [14] | Activity [16]
> 50 | 25 (≈ 103 µM) | 25 (≈ 103 µM) | 50 (≈ 206 µM) | 50 (≈ 206 µM) | 50 (≈ 206 µM) | 50 (≈ 206 µM) | > 50 | 50 (≈ 206 µM) | > 50 | – | – | Cc1ccc2c(c1)CN(c1ccc(F)cc1)CO2 | – | – | – | –
25 (≈ 96.3 µM) | 12.5 (≈ 48.1 µM) | 12.5 (≈ 48.1 µM) | 25 (≈ 96.3 µM) | 50 (≈ 193 µM) | 25 (≈ 96.3 µM) | > 50 | 50 (≈ 193 µM) | 25 (≈ 96.3 µM) | 50 (≈ 193 µM) | – | – | Cc1ccc2c(c1)CN(c1ccc(Cl)cc1)CO2 | – | – | – | –
– | 6.25 (≈ 17.1 µM) | – | > 50 | > 50 | 12.5 (≈ 34.2 µM) | > 50 | 12.5 (≈ 34.2 µM) | 12.5 (≈ 34.2 µM) | 25 (≈ 68.4 µM) | 50 (≈ 137 µM) | 3.12 (≈ 8.54 µM) | Clc1ccc2c(c1)CN(CCN1COc3ccc(Cl)cc3C1)CO2 | Non-toxic | > 90 | Non-toxic | Toxic
– | 6.25 (≈ 22.3 µM) | – | > 50 | > 50 | 12.5 (≈ 44.6 µM) | > 50 | 12.5 (≈ 44.6 µM) | 6.25 (≈ 22.3 µM) | 25 (≈ 89.2 µM) | 25 (≈ 89.2 µM) | 3.12 (≈ 11.1 µM) | Clc1ccc2c(c1)CN(c1ccccc1Cl)CO2 | Non-toxic | > 90 | Non-toxic | Toxic
